Calls of active or inactive are those of the source. The rule behind the calls is not given here.
Columns and labels:
HL-60 [1] = experiment: Growth inhibition of human HL60 cells at 20 uM after 48 hrs by MTT assay relative to control; type: functional; conditions: for inhibition of growth at 20 µM: HL-60, 48 h, read-out: GI
HL-60 [2] = experiment: Growth inhibition of human HL60 cells at 5 uM after 48 hrs by MTT assay relative to control; type: functional; conditions: for inhibition of growth at 5 µM: HL-60, 48 h, read-out: GI
HL-60 [3] = experiment: Growth inhibition of human HL60 cells at 1.25 uM after 48 hrs by MTT assay relative to control; type: functional; conditions: for inhibition of growth at 1.25 µM: HL-60, 48 h, read-out: GI
HL-60 [4] = experiment: Growth inhibition of human HL60 cells at 10 uM after 48 hrs by MTT assay relative to control; type: functional; conditions: for inhibition of growth at 10 µM: HL-60, 48 h, read-out: GI
HL-60 [5] = experiment: Growth inhibition of human HL60 cells at 40 uM after 48 hrs by MTT assay relative to control; type: functional; conditions: for inhibition of growth at 40 µM: HL-60, 48 h, read-out: GI
HL-60 [6] = experiment: Growth inhibition of human HL60 cells after 48 hrs by MTT assay; type: functional, cell-based; conditions: HL-60, 48 h
Procedure, shortened: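 HL-60 human promyelocytic leukemia cells; proliferation inhibition of the cells measured and reported as IC50; values are mean ± SE of at least three independent experiments.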

HL-60 [7] = experiment: Growth inhibition of human HL60 cells at 0.63 uM after 48 hrs by MTT assay relative to control; type: functional; conditions: for inhibition of growth at 0.63 µM: HL-60, 48 h, read-out: GI
HL-60 [8] = experiment: Growth inhibition of human HL60 cells at 2.5 uM after 48 hrs by MTT assay relative to control; type: functional; conditions: for inhibition of growth at 2.5 µM: HL-60, 48 h, read-out: GI
HL-60 [9] = experiment: Induction of apoptosis in human HL60 cells assessed as early apoptotic cells at 80 uM after 24 hrs by Annexin V-PE/7AAD staining based flow cytometry (reference value: 4.42%); type: functional
HL-60 [10] = experiment: Induction of apoptosis in human HL60 cells assessed as live cells at 80 uM after 24 hrs by Annexin V-PE/7AAD staining based flow cytometry (reference value: 90.9%); type: functional
HL-60 [11] = experiment: Induction of apoptosis in human HL60 cells assessed as downregulation of Bcl2 expression up to 80 uM after 24 hrs by Western blot method; type: functional, cell-based
Procedure, shortened: (§1)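 HL-60 cells treated at different concentrations; lysates probed with specific antibodies against procaspase-3, cleaved caspase-9, PARP, Bcl-2, phospho-P70S6K and phospho-Akt; actin used as loading control.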

HL-60 [12] = experiment: Induction of apoptosis in human HL60 cells assessed as PARP cleavage up to 80 uM after 24 hrs by Western blot method; type: functional, cell-based; procedure, shortened: as §1
[13] = biological target: Serine/threonine-protein kinase mTOR (Homo sapiens) (UniProt P42345); experiment: Inhibition of mTOR in human HL60 cells assessed as reduction in P70S6K phosphorylation at Thr389-residue up to 80 uM after 24 hrs by Western blot method; type: cell-based; procedure, shortened: as §1
HL-60 [14] = experiment: Induction of apoptosis in human HL60 cells assessed as late apoptotic cells at 80 uM after 24 hrs by Annexin V-PE/7AAD staining based flow cytometry (reference value: 3.64%); type: functional
HL-60 [15] = experiment: Induction of apoptosis in human HL60 cells assessed as necrotic cells at 80 uM after 24 hrs by Annexin V-PE/7AAD staining based flow cytometry (reference value: 1.08%); type: functional
HL-60 [16] = experiment: Induction of apoptosis in human HL60 cells assessed as downregulation of procaspase-3 expression after 24 hrs by Western blot method; type: functional, cell-based; procedure, shortened: as §1
Homo sapiens = organism: Homo sapiens; experiment: Inhibition of PI3K in human HL60 cells assessed as reduction in Akt phosphorylation at Ser473-residue up to 80 uM after 24 hrs by Western blot method; type: cell-based; procedure, shortened: as §1
HL-60 [17] = experiment: Induction of apoptosis in human HL60 cells assessed as caspase-9 cleavage after 24 hrs by Western blot method; type: functional, cell-based; procedure, shortened: as §1

SMILES | IC50 (HL-60 [6]) | inhibition of growth at 20 µM (HL-60 [1]) | inhibition of growth at 5 µM (HL-60 [2]) | inhibition of growth at 1.25 µM (HL-60 [3]) | inhibition of growth at 10 µM (HL-60 [4]) | inhibition of growth at 40 µM (HL-60 [5]) | inhibition of growth at 0.63 µM (HL-60 [7]) | inhibition of growth at 2.5 µM (HL-60 [8]) | further results
C[C@H]1[C@H](C)CC[C@]2(C(=O)O)CC[C@]3(C)C(=CC[C@@H]4[C@@]5(C)CC[C@H](O)C(C)(C)[C@@H]5CC[C@]43C)[C@H]12 [URSOLIC ACID] | > 40 µM | – | – | – | – | – | – | – | Activity (HL-60 [9]): 13.3%; Activity (HL-60 [10]): 83.4%; Activity (HL-60 [11]): inactive; Activity (HL-60 [12]): Active; growth inhibition (GI) (HL-60 [1]): inactive; growth inhibition (GI) (HL-60 [2]): inactive; growth inhibition (GI) (HL-60 [3]): inactive; inhibition [13]: Active; growth inhibition (GI) (HL-60 [4]): inactive; Activity (HL-60 [14]): 2.43%; growth inhibition (GI) (HL-60 [5]): inactive; Activity (HL-60 [15]): 0.835%; Activity (HL-60 [16]): Dose-dependent effect; growth inhibition (GI) (HL-60 [7]): inactive; inhibition (Homo sapiens): Active; Activity (HL-60 [17]): Dose-dependent effect; growth inhibition (GI) (HL-60 [8]): inactive
C[C@H]1[C@H](C)CC[C@]2(C(=O)N(CCO)CCO)CC[C@]3(C)C(=CC[C@@H]4[C@@]5(C)CCC(=O)C(C)(C)[C@@H]5CC[C@]43C)[C@H]12 | 7.04 µM | 86.5% | 26.7% | 8.43% | 53.7% | 92.7% | 9.32% | 12.4% | –
C[C@H]1[C@H](C)CC[C@]2(C(=O)O)CC[C@]3(C)C(=CC[C@@H]4[C@@]5(C)CCC(=O)C(C)(C)[C@@H]5CC[C@]43C)[C@H]12 [URSONIC ACID] | > 40 µM | – | – | – | – | – | – | – | growth inhibition (GI) (HL-60 [1]): inactive; growth inhibition (GI) (HL-60 [2]): inactive; growth inhibition (GI) (HL-60 [3]): inactive; growth inhibition (GI) (HL-60 [4]): inactive; growth inhibition (GI) (HL-60 [5]): inactive; growth inhibition (GI) (HL-60 [7]): inactive; growth inhibition (GI) (HL-60 [8]): inactive

Now those with a lower IC50 (HL-60 [6]), led by results:

IC50 (HL-60 [6]) | SMILES | inhibition of growth at 20 µM (HL-60 [1]) | inhibition of growth at 5 µM (HL-60 [2]) | inhibition of growth at 1.25 µM (HL-60 [3]) | inhibition of growth at 10 µM (HL-60 [4]) | inhibition of growth at 40 µM (HL-60 [5]) | inhibition of growth at 0.63 µM (HL-60 [7]) | inhibition of growth at 2.5 µM (HL-60 [8]) | further results
5.64 µM | CC(=O)NN/C=C1/C[C@]2(C)[C@H]3CC=C4[C@@H]5[C@@H](C)[C@H](C)CC[C@]5(C(=O)O)CC[C@@]4(C)[C@]3(C)CC[C@H]2C(C)(C)C1=O | 69.7% | 41.7% | 20.7% | 61.7% | 93.1% | 9.96% | 28.8% | –
5.44 µM | C[C@H]1[C@H](C)CC[C@]2(C(=O)O)CC[C@]3(C)C(=CC[C@@H]4[C@@]5(C)C/C(=C/O)C(=O)C(C)(C)[C@@H]5CC[C@]43C)[C@H]12 | 72.4% | 50.3% | 18.5% | 67% | 89.8% | 9.03% | 33.9% | –
5.21 µM | C[C@H]1[C@H](C)CC[C@]2(C(=O)N(CCO)CCO)CC[C@]3(C)C(=CC[C@@H]4[C@@]5(C)Cc6cn[nH]c6C(C)(C)[C@@H]5CC[C@]43C)[C@H]12 | 94% | 64.8% | 2.47% | 86.8% | 93.6% | 3.54% | 19.3% | –
2.64 µM | C[C@H]1[C@H](C)CC[C@]2(C(=O)N3CCNCC3)CC[C@]3(C)C(=CC[C@@H]4[C@@]5(C)CCC(=O)C(C)(C)[C@@H]5CC[C@]43C)[C@H]12 | 92.5% | 82.2% | 22.5% | 92.7% | 94.8% | 10.6% | 43.7% | –

— ChEMBL document CHEMBL4002606, “Discovery of FZU-03,010 as a self-assembling anticancer amphiphile for acute myeloid leukemia” (Bioorg Med Chem Lett, 2017)
